Each block holds one compound with its values, some of them ahead of it.
What was measured:
[1] = target: T1, ∼130 kDa band (XlnD, β-xylosidase) (Aspergillus niger, UniProt O00089); test: ABP labeling of secretomes and competition by inhibitors; format: binding, A. niger
T1 sequence (O00089 27-804): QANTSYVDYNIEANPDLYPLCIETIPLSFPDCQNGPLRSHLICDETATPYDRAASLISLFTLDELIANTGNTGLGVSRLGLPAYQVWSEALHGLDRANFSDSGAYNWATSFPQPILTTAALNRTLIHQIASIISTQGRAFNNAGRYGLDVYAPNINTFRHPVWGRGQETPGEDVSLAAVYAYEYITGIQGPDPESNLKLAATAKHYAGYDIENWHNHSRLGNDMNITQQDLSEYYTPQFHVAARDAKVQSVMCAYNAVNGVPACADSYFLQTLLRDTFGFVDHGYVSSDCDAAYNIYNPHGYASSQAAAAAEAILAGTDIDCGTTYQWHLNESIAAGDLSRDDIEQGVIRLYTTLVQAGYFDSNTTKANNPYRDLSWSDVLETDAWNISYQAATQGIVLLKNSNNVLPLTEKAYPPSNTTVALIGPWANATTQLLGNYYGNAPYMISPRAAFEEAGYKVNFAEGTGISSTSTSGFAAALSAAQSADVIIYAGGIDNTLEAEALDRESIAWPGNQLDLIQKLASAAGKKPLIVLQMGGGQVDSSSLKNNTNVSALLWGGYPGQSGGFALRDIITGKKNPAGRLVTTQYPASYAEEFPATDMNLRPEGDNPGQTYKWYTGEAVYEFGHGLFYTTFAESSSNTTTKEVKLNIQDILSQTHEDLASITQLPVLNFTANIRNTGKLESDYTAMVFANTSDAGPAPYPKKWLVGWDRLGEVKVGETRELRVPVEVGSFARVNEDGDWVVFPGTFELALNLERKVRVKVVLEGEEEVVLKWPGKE
Outline: (§1)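 A. niger N402 was grown in minimal medium with 50 mM (0.75% w/v) xylose or 1% w/v beechwood xylan as sole carbon source. Secretomes were sampled at days 1–9, brought to pH 4.5 with phosphate/citrate buffer and labeled unconcentrated with Cy5 ABPs. In competition runs, secretome was preincubated with competitor (e.g. 100 μM aziridine) before ABP. Bands were read by SDS-PAGE fluorescence scan.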

[2] = target: ∼30 kDa band (XlnC, β-xylanase) (Aspergillus niger, UniProt C5J411); test: as above; format: binding, A. niger; settings: xylan-induced secretome preincubated with competitor, then ABP 8
Outline: as §1

ASPACDRAFT_127619 = target: T2, ASPACDRAFT_127619 (Aspergillus aculeatus, UniProt A0A1L9WG58); test: Competitive ABP labeling by 8 against substrates, recombinant enzyme; format: binding, A. aculeatus
T2 sequence (A0A1L9WG58 23-338): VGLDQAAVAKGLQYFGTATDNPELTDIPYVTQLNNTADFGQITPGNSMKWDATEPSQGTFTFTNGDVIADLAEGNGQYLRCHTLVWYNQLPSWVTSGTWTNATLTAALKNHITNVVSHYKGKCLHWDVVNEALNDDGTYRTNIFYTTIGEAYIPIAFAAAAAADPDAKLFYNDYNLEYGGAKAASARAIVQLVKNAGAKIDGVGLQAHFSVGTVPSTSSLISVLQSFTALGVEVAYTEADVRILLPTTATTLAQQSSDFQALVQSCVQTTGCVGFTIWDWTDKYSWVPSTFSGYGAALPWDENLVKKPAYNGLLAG
Outline: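 Labeling of recombinant GH10 xylanase used 100 nM xylobiose Cy5 ABP for 10 min at room temperature, with competing substrates (e.g. polysaccharides) added. Loss of in-gel fluorescence with competitor concentration gave IC50. Assays were also repeated at 20 min, 37 °C, 1 μM ABP. Three or four technical replicates.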

competition of ∼130 kDa band labeling by 8 ([1]; xylan-induced secretome preincubated with competitor, then ABP 8): No labeling inhibition
competition of ∼30 kDa band labeling by 8 [2]: No labeling inhibition
SMILES: OC[C@@H]1[C@@H](O)[C@H](O)[C@@H](O)[C@@H]2O[C@H]12 [Compound 22, cyclophellitol]

SMILES: OC[C@@H]1[C@@H](O)[C@H](O)[C@@H](O)[C@@H]2N[C@H]12 [Compound 23, cyclophellitol aziridine]
competition of ∼130 kDa band labeling by 8 ([1]; preincubation with 100 μM competitor): some loss of intensity

IC50 (ASPACDRAFT_127619): 204 µM
SMILES: Cc1cc(=O)oc2cc(O[C@@H]3OC[C@@H](O[C@@H]4OC[C@@H](O)[C@H](O)[C@H]4O)[C@H](O)[C@H]3O)ccc12 [4MU-β-D-xylobioside]

Reference: publication PMC6598175 (ACS Central Science, 2019)
